Bioassay records (PubChem)
This is a sample that favours compounds with a hit; in the whole collection about 3.5% have one here.
RGS4 pot: potentiators or activators of RGS4. HEK293 M3R/inducible RGS4, carbachol calcium flux Fluo4; active compounds read low. B-score at 10 µM. hit rate 0.92% among 310,000;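 active = B-score of the integrated calcium signal more than 4 SD below the library mean, with starting fluorescence not abnormally high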;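 also: negative B-score means reduced calcium response which marks RGS4 activation or potentiation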
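System – HEK293 FlpIn-TREx cells, stable M3R, doxycycline-inducible RGS4 · Reagent – ECmax carbachol challenge · Times – compound preincubation 20 min at room temperature before agonist · Technique – Fluo4 fluorescence kinetic imaging of calcium · Measure – B score of integrated Fluo4 ratio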
MrgX1 allo act: human MrgX1 positive allosteric modulation, primary screen. AID 588675. hit rate 0.63% among 310,000. MrgX1-HEK293, Fluo-4 calcium flux, FDSS; active compounds read high. B-score at 10 µM. Q96LB2;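 active = plate-corrected calcium response at least 3 library SD above typical, normal starting fluorescence, not activating the receptor alone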;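 also: compound read alongside a low EC10 to EC30 dose of BAM8-22 agonist; peak minus trough fluorescence over baseline measured at the second addition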
Target sequence (Q96LB2 whole entry, looked up): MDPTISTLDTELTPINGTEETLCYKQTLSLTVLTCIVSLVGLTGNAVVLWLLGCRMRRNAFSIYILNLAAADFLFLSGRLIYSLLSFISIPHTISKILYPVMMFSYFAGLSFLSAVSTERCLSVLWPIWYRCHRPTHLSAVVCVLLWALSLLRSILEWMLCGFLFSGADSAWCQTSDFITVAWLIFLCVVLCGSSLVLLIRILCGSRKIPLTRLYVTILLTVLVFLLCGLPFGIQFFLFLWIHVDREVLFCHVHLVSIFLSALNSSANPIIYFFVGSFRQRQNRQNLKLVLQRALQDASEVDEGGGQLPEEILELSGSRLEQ
MrgX1 antag: antagonists of human MrgX1 receptor; MRGX1-HEK293 calcium flux, Fluo-4, BAM8-22 antagonism; active compounds read low; B-score at 10 µM; hit rate 1.3% among 310,000;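 active = calcium-response B-score plate-corrected more than 3 library SD below zero, starting fluorescence within 5 deviations, no agonist response on first addition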;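 also: peak minus trough fluorescence over baseline after final BAM8-22 challenge near maximal dose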
RGS4 block: human RGS4 inhibition | P49798 | HEK293 M3R/RGS4 inducible, Fluo-4 calcium flux; active compounds read high; triggered by carbachol at its EC20 | B-score at 10 µM | hit rate 0.45% among 310,000;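 active = B-score, a plate-corrected calcium signal, over three deviations above library mean, with baseline fluorescence within five deviations of library mean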;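 also: RGS4 expression induced by doxycycline in cells with stable M3 receptor; B-score is computed from the integrated fluorescence ratio over baseline after carbachol; higher B-score means a larger calcium signal and so more RGS4 inhibition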
Target sequence (P49798 whole entry, looked up): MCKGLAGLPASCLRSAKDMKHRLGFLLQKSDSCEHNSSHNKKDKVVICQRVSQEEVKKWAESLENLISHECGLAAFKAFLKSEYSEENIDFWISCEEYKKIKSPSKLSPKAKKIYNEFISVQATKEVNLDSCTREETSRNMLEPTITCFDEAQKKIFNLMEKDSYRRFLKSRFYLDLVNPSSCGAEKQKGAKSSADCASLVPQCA
MrgX1 ag: agonists of human MrgX1 receptor | Q96LB2 | MrgX1-HEK293 cells, Fluo-4 calcium fluorescence, agonist mode; active compounds read high | B-score at 10 µM | hit rate 0.44% among 310,000;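 active = calcium response B-score plate-corrected fluorescence ratio at least 3 library SD, with starting fluorescence B-score inside 5 SD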
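Material – MrgX1-expressing HEK293 cells · Input – 15,000 cells seeded per well · Dosing – compound as first of three additions · Times – overnight seeding, then 1 h dark dye loading · Measured by – kinetic Fluo-4 NW fluorescence of intracellular calcium · Read-out – B-scored fluorescence response ratio · Benchmarks – positive and negative control wells on each plate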
MrgX1 antag conf: human MrgX1 receptor antagonism, re-confirmation screen; shares compounds with MrgX1 antag; remaining BAM8-22 calcium response % of control (active compounds read low), % at 10 µM; MrgX1-HEK293, BAM8-22 calcium flux, Fluo-4; active compounds read low; hit rate 19% among 2,300;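 active = remaining agonist calcium response no higher than 100% minus 3 SD of agonist-only control wells, with starting fluorescence near control levels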;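 also: agonist BAM8-22 given at a near maximal EC90 to ECmax level; peak minus minimum fluorescence divided by baseline after agonist addition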
HEK293 Ca flux: counter-screen for MrgX1 antagonists: effect in parental HEK293 cells | shares compounds with MrgX1 antag | Fluo-4 calcium fluorescence, FDSS | fluorescence ratio F(max-min)/F0 at 10 µM | hit rate 2% among 4,000 | AID 624111;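 active = duplicate-averaged calcium fluorescence ratio at least three times the standard deviation of buffer wells, a nonspecific response in parental cells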
HEK293 Ca counter: counter-screen for MrgX1 allosteric activators: effect in parental HEK293 cells; shares compounds with MrgX1 antag; parental HEK293 calcium flux, Fluo-4 fluorescence ratio; active compounds read high; fluorescence ratio F(max-min)/F0 at 10 µM; hit rate 0.4% among 4,000; AID 624114;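 active = calcium fluorescence ratio, averaged over duplicates, at least 3 SD of the buffer-well ratio, meaning a nonspecific response in receptor-free cells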;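 also: untransfected parental HEK293 lacking MrgX1 used as counterscreen for MrgX1 allosteric activators; fluorescence change taken during the second addition on a kinetic imager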
HEK293 Ca cntr2: activity in parental HEK293 cells lacking MrgX1 receptor. shares compounds with MrgX1 antag. Fluo-4 calcium fluorescence (FDSS); active compounds read high. hit rate 8.7% among 4,000. fluorescence ratio F(max-min)/F0 at 10 µM;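 active = calcium fluorescence ratio at least three times the spread of buffer wells, meaning a non-specific response in parental cells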
An asterisk follows results filed as active; i = inactive; / = not tested or not shown.

SMILES	RGS4 pot	MrgX1 allo act	MrgX1 antag	RGS4 block	MrgX1 ag	MrgX1 antag conf	HEK293 Ca flux	HEK293 Ca counter	HEK293 Ca cntr2
COc1ccccc1CN1CC(C(=O)NCc2c(F)ccc(C)c2F)CCC1=O (stereo unspecified)	i	i	i	i	i	/	/	/	/
O=C(NNC(=O)c1cc(-c2cccnc2)nc2ccccc12)Nc1ccc(Cl)cc1	i	6.9*	-13*	i	i	i	i	i	i
O=C(NCc1ccco1)C1CCCN1C(=O)Nc1ccccc1Cl (stereo unspecified)	i	i	-12*	i	i	i	i	i	i
CC(C)[C@H]1COC(NC2=N[C@@H](C(C)C)CO2)=N1	i	i	i	i	i	/	/	/	/
Cn1c(SCC(=O)Nc2ccccc2)nnc1-c1ccc2nonc2c1	i	i	i	i	i	/	/	/	/
O=C1N=C(c2ccccc2)C(c2ccccc2)N1 (stereo unspecified)	i	i	-7.3*	i	i	i	i	i	i
C=CCN(CC=C)C(=O)c1ccc(OC2CCN(C(C)=O)CC2)c(OC)c1	i	i	i	i	i	/	/	/	/
COc1cccc(-n2nnc3c(=O)n(CC(=O)N4CCC(Cc5ccccc5)CC4)cnc32)c1	i	i	-7.5*	i	i	i	i	i	i
O=C(c1cccc(-n2cccc2)c1)N1CCN(S(=O)(=O)c2ccccc2)CC1	i	i	i	i	i	/	/	/	/
O=C1Cc2ccccc2Sc2cc(OCCCN3CCCCC3)ccc21	i	i	i	i	i	/	/	/	/
CCCCCCCCCCOC(=O)Cn1c(COc2ccccc2)[n+](C)c2ccccc21	-9.3*	i	-10*	i	i	i	i	i	i
Cc1ccc2c(C)c(C(=O)N(C)Cc3nccn3C)oc2c1C	i	i	i	i	i	/	/	/	/
CC(C)[C@H](NC(=O)[C@@H]1CSC2c3ccccc3C(=O)N21)C(=O)NC1CCCCC1 (stereo partly specified)	i	i	i	i	i	/	/	/	/
Cc1c(C(=O)c2cccc(F)c2)c2ccccn2c1CCC#N	i	i	-10*	i	i	84%*	i	i	i
O=C(CNC(=O)c1ccc(F)cc1)Nc1ccccc1C(F)(F)F	i	i	i	i	i	/	/	/	/
CCN1CCc2nc(NC(=O)C(c3ccccc3)c3ccccc3)sc2C1	i	i	-5.8*	i	i	i	i	i	i
Cc1ccccc1Cn1ccc(NC(=O)c2nc3ncccn3n2)n1	/	i	-5.7*	/	i	i	i	i	i
CCN1CCCC1CNC1=NCCCCC1 (stereo unspecified)	i	i	-5.2*	i	i	83%*	i	i	i
O=C(CN1CCN(Cc2ccc3c(c2)OCO3)CC1)NCC(F)(F)F	i	i	i	i	i	/	/	/	/
O=C1OCCC1Sc1nnc(-c2cccc(Br)c2)o1 (stereo unspecified)	i	i	-5.1*	i	i	i	i	i	i
O=C(CNC(=O)c1ccccc1)NCC(=O)OCC(=O)c1ccc(F)cc1	i	i	-4.8*	i	i	i	i	i	i
O=C(Nc1ccc(Cl)cc1)N(Cc1cccnc1)Cc1ccco1	i	i	-5.7*	i	i	i	i	i	i
Cc1ccccc1C(=O)Nc1ccccc1C(=O)N1CCC(C)CC1	i	i	i	i	i	/	/	/	/
CC(NC(N)=O)C(=O)OCc1ccc(Cl)cc1Cl (stereo unspecified)	i	i	-8.2*	i	i	i	i	i	i
CN(C(=O)c1cccc(Br)c1)C1CCS(=O)(=O)C1 (stereo unspecified)	i	i	-4.5*	i	i	i	i	i	i
SMILES	RGS4 pot	MrgX1 allo act	MrgX1 antag	RGS4 block	MrgX1 ag	MrgX1 antag conf	HEK293 Ca flux	HEK293 Ca counter	HEK293 Ca cntr2
Cc1ccc(-c2nn(-c3ccccc3)cc2/C=N/n2c(-c3cccs3)n[nH]c2=S)cc1	i	i	i	i	i	/	/	/	/
Cc1cc(NC(=O)COc2ccccc2C)ccc1NC(=O)c1cccs1	i	i	i	i	i	/	/	/	/
CCOC(=O)C1=C(O)CSC1=Nc1ccc(C)cc1	i	i	-5.7*	i	i	i	i	i	i
Cn1cc([N+](=O)[O-])c(C(=O)N2CCN(Cc3ccc4c(c3)OCO4)CC2)n1	i	i	i	i	i	/	/	/	/
COc1ccccc1Nc1ncccc1C(=O)O	i	i	-8.5*	i	i	77%*	i	i	i
COc1cccc(NC(=O)COc2ccc(C)cc2)c1	/	i	i	/	i	/	/	/	/
COc1ccc(CCNC(=O)CCCOc2ccc(Cl)cc2)cc1OC	i	i	i	i	i	/	/	/	/
Cc1cc2c(NC(=O)Nc3ccc(C(C)(C)C)cc3)cccc2nn1	i	i	-6.9*	i	i	78%*	i	i	i
Cc1cccc(C(=O)NCc2nnc(SCc3ccc(F)cc3)n2C)c1	i	i	-4.8*	i	i	i	i	i	i
Cc1ccc(CNC(=O)N[C@@H](Cc2ccccc2)C(=O)O)cc1	i	i	-7.2*	i	i	i	i	i	i
Cc1ccc(OCCC(=O)OCC(=O)NC(=O)NC2CCCC2)cc1	i	i	i	i	i	/	/	/	/
Cc1cc(C(=O)COc2ccccc2C(N)=O)c(C)n1CC1CCCO1 (stereo unspecified)	i	i	-4.7*	i	i	71%*	i	i	i
O=[N+]([O-])c1ccc(Nc2nc(NCCO)nc(N3CCCC3)n2)cc1	i	i	i	i	i	/	/	/	/
CC(CN1C(C)CCCC1C)OC(=O)c1ccccc1F (stereo unspecified)	i	i	i	i	i	/	/	/	/
CC(C)NC(=O)c1ccc2c(=O)n(C3CCCC3)c(=S)[nH]c2c1	i	i	i	i	i	/	/	/	/
